Results reported in ChEMBL document CHEMBL4145455, “Design, synthesis and evaluation of novel phenyl propionamide derivatives as non-nucleoside hepatitis B virus inhibitors” (Eur J Med Chem, 2018).

Columns and labels:
[1] = Cytotoxicity against human HepG2(2.2.15) cells assessed as reduction in cell viability after 72 hrs by MTT assay; type: cell-based
Summary of the method: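 Confluent HepG2 2.2.15 cells exposed to graded compound concentrations for 72 h alongside untreated controls on each plate; viability by MTT uptake, absorbance 490 nm relative to untreated cells; CC50 = concentration killing 50% of cells. Three replicates.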

[2] = tested on: Hepatitis B virus; assay: Antiviral activity against HBV infected in human HepG2(2.2.15) cells assessed as inhibition of viral DNA replication at 20 uM after 6 days by RT-PCR method relative to control; type: functional; conditions: HepG2 2.2.15, 144 h
Summary of the method: (§1)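 HepG2 2.2.15 cells (stable HBV genome; DMEM, 10% FBS, G418 0.38 mg/mL) seeded 2×10^5/well, recovered 24 h, then compound in assay medium (single 20 or 4 μM, or dose series for IC50), medium changed every 2 days; after 6 days HBV DNA extracted and quantified by real-time PCR. Mean ± SD, ≥3 independent experiments in duplicate.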

[3] = tested on: Hepatitis B virus; assay: Antiviral activity against HBV infected in human HepG2(2.2.15) cells assessed as inhibition of viral DNA replication after 6 days by RT-PCR method; type: functional, organism-based; conditions: HepG2 2.2.15, 144 h; summary of the method: as §1
[4] = Selectivity index, ratio of CC50 for human HepG2(2.2.15) cells to IC50 for antiviral activity against HBV infected in human HepG2(2.2.15) cells assessed as inhibition of viral DNA replication; type: toxicity, cell-based; conditions: read-out: Ratio CC50/IC50
Summary of the method: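 SI calculated as CC50 (72 h MTT, HepG2 2.2.15) divided by IC50 for inhibition of HBV DNA replication measured by real-time PCR.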

[5] = tested on: Hepatitis B virus; assay: Antiviral activity against HBV infected in human […] cells assessed as inhibition of viral DNA replication at 100 uM after 72 hrs by RT-PCR method relative to control; type: functional
Summary of the method: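 HepG2 cells (2×10^5/well) transfected overnight-plated, 24 h with plasmid carrying wild-type or rtL180M+rtM204V+rtT184L resistant HBV; after PBS wash, fresh medium with lamivudine 100 μM, entecavir 10 μM, or test compounds 1 μM (one at 10 μM) for 72 h; replicative intermediate HBV DNA measured by real-time PCR.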

[6] = tested on: Hepatitis B virus; assay: Antiviral activity against lamivudine/entecavir resistant HBV harboring reverse transcriptase L180M/M204V/T184L mutant infected in human […] after 72 hrs by RT-PCR method; type: functional, organism-based
Summary of the method: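 HepG2 cells (2×10^5 per well) were plated, incubated overnight, then transiently transfected for 24 h with a plasmid carrying the full HBV genome with rtL180M + rtM204V + rtT184L. Medium was discarded, cells washed with PBS, then treated across a dose range in fresh medium for 72 h. Intracellular HBV DNA replicative intermediate was quantified by real-time PCR. IC50 is 50% inhibition of DNA replication.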

[7] = Selectivity index, ratio of CC50 for human HepG2(2.2.15) cells to IC50 for antiviral activity against lamivudine/entecavir resistant HBV harboring reverse transcriptase L180M/M204V/T184L mutant infected in human HepG2(2.2.15) cells; type: toxicity, cell-based; conditions: read-out: Ratio CC50/IC50
Summary of the method: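 SI = CC50/IC50. CC50 comes from HepG2 2.2.15 cells grown to confluence and treated for 72 h, with MTT absorbance at 490 nm relative to untreated cells, in triplicate. IC50 comes from mutant-plasmid-transfected HepG2 cells treated for 72 h, with HBV DNA measured by real-time PCR.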

[8] = tested on: Hepatitis B virus; assay: Antiviral activity against HBV infected in human HepG2(2.2.15) cells assessed as inhibition of intracellular viral pregenomic RNA expression at 1 uM after 6 days by TRIzol reagent based RT-PCR method relative to control; type: functional; conditions: HepG2 2.2.15, 144 h
Summary of the method: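 HepG2 2.2.15 cells at 6×10^5 per well treated 6 days at 1 μM; total cellular RNA extracted and intracellular HBV pgRNA quantified by real-time PCR.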

[9] = tested on: Hepatitis B virus; assay: Antiviral activity against lamivudine/entecavir resistant HBV harboring reverse transcriptase L180M/M204V/T184L mutant infected in human HepG2 cells assessed as inhibition of viral DNA replication at 100 uM after 72 hrs by RT-PCR method relative to control; conditions: HepG2, 72 h

For `Nc1ccn([C@@H]2CS[C@H](CO)O2)c(=O)n1` [LAMIVUDINE], which CC50 at 72 h [1] is on record?
The CC50 at 72 h was over 100 µM.

What about the inhibition at 20 µM [2] of the same molecule?
The inhibition at 20 µM was 92.7%.

What about the IC50 [3] of the same molecule?
The IC50 was under 0.1 µM.

And the selectivity ratio [4]?
The selectivity ratio was over 1000.

And the inhibition at 100 µM [5]?
The inhibition at 100 µM was 94.3%.

What about the IC50 [6] of the same molecule?
Its IC50 is over 100 µM.

What about the selectivity ratio [7] of the same molecule?
Its selectivity ratio is under 1.

And the inhibition at 1 µM [8]?
Its inhibition at 1 µM is 0.81%.

And the inhibition at 100 µM [9]?
Its inhibition at 100 µM is 19.4%.
